In ChEMBL document CHEMBL5096187, “Efficient Synthesis and Bioevaluation of Novel Dual Tubulin/Histone Deacetylase 3 Inhibitors as Potential Anticancer Agents” (J Med Chem, 2021):

What was measured:
HCT-116 = assay: Antiproliferative activity against human HCT-116 cells assessed as inhibition of cell viability measured for 48 hrs by microplate reader based MTT assay; format: functional; settings: HCT-116, 48 h
How it was run: (§1)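 Cells grown in RPMI-1640 with 10% FBS and seeded at 5000 cells/well. After overnight attachment, compound was added in medium with 0.1% DMSO for 48 h at 37 °C. Read-out was MTT for HCT-116, B16-F10 and A549, and CCK-8 for Jurkat (0.5 mg/mL, 4 h), with absorbance at 570 nm. IC50 from nonlinear regression; at least three independent experiments.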

B16-F10 = assay: Antiproliferative activity against mouse B16-F10 cells assessed as inhibition of cell viability measured for 48 hrs by microplate reader based MTT assay; format: functional; settings: B16-F10, 48 h; how it was run: as §1
Histone deacetylase 1 = Histone deacetylase 1 (Homo sapiens, UniProt Q13547); assay: Inhibition of full length recombinant human HDAC1 (1 to 482 residues) expressed in Baculovirus system using Ac-Leu-Gly-Lys (Ac)-AMC as substrate pretreated for 5 mins followed by substrate addition and measured after 30 mins
Sequence of Histone deacetylase 1 (Q13547 whole entry, the tested form may be a part): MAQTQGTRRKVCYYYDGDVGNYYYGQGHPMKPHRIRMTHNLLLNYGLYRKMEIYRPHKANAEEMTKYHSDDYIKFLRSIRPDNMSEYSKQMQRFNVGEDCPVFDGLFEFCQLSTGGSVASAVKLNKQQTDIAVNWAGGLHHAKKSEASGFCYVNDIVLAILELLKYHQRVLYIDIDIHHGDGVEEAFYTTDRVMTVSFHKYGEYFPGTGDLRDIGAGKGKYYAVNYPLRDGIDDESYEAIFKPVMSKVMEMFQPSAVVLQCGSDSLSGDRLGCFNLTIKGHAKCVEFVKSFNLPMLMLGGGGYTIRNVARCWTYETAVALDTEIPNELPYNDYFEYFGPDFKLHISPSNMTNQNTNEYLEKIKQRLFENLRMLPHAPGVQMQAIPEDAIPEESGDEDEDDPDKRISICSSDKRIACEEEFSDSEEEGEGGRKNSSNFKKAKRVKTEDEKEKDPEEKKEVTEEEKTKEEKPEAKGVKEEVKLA

[1] = target: T1, Protein deacetylase HDAC6 (Homo sapiens, UniProt Q9UBN7); assay: Inhibition of full length N-terminal GST-tagged human recombinant HDAC6 (1 to 1215 residues) expressed in Baculovirus infected Sf9 cells using Ac-Leu-Gly-Lys (Ac)-AMC as substrate pretreated for 5 mins followed by substrate addition and measured after 30 mins
T1 sequence (Q9UBN7 whole entry): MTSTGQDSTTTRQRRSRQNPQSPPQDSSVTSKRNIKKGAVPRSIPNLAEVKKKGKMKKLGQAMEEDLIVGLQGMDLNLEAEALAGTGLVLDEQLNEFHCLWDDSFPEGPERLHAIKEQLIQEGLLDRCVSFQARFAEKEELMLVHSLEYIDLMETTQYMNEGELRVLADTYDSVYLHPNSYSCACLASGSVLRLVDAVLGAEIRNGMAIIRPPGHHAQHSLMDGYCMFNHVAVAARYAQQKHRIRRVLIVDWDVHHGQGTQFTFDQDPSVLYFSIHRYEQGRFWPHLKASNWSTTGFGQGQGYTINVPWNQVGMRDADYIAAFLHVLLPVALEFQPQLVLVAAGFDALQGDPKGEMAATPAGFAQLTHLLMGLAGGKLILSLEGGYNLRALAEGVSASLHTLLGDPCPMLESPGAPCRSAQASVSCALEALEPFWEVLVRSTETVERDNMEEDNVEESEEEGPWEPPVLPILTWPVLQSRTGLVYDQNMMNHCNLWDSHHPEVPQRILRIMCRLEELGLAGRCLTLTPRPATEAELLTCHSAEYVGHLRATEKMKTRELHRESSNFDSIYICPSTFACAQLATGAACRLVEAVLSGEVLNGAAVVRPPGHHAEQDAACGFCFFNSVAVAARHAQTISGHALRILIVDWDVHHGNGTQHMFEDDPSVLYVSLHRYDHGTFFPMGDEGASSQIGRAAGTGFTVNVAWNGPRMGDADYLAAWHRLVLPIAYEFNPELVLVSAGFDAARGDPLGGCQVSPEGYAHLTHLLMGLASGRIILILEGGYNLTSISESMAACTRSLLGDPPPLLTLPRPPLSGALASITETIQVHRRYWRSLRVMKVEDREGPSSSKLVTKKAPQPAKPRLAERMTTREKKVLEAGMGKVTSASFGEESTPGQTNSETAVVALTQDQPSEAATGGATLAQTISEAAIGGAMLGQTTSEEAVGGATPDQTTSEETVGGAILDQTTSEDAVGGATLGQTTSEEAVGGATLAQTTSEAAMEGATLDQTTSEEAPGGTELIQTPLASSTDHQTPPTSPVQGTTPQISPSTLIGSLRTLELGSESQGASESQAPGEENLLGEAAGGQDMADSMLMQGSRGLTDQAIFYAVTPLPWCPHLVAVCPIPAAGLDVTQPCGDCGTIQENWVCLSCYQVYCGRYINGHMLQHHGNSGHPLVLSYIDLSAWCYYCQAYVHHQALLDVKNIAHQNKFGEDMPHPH
How it was run: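 HDAC6 at 15 ng/well in Tris buffer pH 8.0 with MgCl2, BSA, NaCl and KCl. Ten 3-fold dilutions preincubated 5 min at room temperature, then 10 μM Ac-Leu-Gly-Lys(Ac)-AMC for 30 min at 37 °C. IC50 by normalized dose–response nonlinear fit; performed at least three times.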

Tubulin (Sus scrofa) = Tubulin (Sus scrofa) (UniProt P02554+P02550); assay: Inhibition of pig brain tubulin polymerization at 10 uM measured after 20 mins by spectrometric method relative to control
Sequence of Tubulin (Sus scrofa) (P02550 whole entry, looked up): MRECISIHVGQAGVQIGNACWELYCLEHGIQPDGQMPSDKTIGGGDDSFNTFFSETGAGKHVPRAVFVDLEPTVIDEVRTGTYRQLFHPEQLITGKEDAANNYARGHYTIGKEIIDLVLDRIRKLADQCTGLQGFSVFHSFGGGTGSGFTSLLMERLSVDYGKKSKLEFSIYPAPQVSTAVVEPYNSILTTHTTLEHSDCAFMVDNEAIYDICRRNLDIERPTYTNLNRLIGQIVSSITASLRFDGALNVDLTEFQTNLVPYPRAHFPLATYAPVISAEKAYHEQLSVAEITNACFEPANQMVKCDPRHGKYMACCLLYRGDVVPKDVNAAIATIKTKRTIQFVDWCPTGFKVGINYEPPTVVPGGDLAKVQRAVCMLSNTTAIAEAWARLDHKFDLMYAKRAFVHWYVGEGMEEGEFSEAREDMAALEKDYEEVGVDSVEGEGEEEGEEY
Sequence of Tubulin (Sus scrofa) (P02554 whole entry, looked up): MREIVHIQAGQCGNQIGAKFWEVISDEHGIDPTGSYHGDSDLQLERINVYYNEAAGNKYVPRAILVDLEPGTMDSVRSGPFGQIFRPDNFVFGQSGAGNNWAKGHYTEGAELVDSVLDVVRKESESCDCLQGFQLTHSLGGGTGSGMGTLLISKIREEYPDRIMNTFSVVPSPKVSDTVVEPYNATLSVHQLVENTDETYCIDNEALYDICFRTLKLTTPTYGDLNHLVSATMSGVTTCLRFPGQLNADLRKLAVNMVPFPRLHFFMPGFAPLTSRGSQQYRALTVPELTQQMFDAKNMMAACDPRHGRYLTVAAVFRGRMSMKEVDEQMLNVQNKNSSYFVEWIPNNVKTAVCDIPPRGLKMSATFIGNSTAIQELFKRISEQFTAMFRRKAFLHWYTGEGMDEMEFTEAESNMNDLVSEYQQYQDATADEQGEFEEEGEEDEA
How it was run: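 Pig brain tubulin was purified by three assembly/disassembly cycles and then phosphocellulose chromatography. Compound at 10 μM in PEM buffer with 1 mM GTP and 5% glycerol at 37 °C. Polymerization followed at 340 nm; inhibition taken at 20 min versus vehicle control.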

A549 = assay: Antiproliferative activity against human A549 cells assessed as inhibition of cell viability measured for 48 hrs by microplate reader based CCK-8 assay; format: functional; settings: A549, 48 h
Histone deacetylase 8 = target: T2, Histone deacetylase 8 (Homo sapiens, UniProt Q9BY41); assay: Inhibition of full length C-terminal his-tagged human recombinant HDAC8 ([…]) expressed in baculovirus in Sf9 insect cells using Ac-Leu-Gly-Lys (Tfa)-AMC as substrate pretreated for 5 mins followed by substrate addition and measured after 30 mins
T2 sequence (Q9BY41 whole entry): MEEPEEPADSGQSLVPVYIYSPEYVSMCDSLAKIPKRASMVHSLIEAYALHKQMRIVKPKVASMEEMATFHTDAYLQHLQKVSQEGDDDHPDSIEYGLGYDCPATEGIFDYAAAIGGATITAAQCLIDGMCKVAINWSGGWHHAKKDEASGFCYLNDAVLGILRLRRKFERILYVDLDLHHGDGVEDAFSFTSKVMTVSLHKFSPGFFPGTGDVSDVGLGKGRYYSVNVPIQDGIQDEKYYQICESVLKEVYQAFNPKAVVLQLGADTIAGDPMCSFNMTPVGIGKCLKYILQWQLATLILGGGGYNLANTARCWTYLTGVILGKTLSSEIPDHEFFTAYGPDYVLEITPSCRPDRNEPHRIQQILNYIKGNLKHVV

Jurkat = assay: Antiproliferative activity against human Jurkat cells assessed as inhibition of cell viability measured for 48 hrs by microplate reader based CCK-8 assay; format: functional
Histone deacetylase 3 = Histone deacetylase 3 (Homo sapiens, UniProt O15379); assay: Inhibition of recombinant HDAC3 (unknown origin) using Ac-Leu-Gly-Lys (Ac)-AMC as substrate pretreated for 5 mins followed by substrate addition and measured after 30 mins
Sequence of Histone deacetylase 3 (O15379 whole entry): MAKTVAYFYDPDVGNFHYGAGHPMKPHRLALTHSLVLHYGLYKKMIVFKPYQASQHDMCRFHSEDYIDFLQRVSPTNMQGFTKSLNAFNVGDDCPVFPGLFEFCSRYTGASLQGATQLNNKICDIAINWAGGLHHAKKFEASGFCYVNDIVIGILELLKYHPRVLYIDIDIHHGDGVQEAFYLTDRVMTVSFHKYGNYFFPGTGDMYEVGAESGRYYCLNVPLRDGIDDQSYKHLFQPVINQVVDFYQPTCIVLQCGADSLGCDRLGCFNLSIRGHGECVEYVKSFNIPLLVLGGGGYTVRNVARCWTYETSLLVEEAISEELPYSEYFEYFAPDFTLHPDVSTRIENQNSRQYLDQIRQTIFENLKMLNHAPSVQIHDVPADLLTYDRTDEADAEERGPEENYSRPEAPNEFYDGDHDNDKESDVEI

[2] = Antiproliferative activity against human YCC-11 cells assessed as inhibition of cell viability; format: functional, cell-based
[3] = Antiproliferative activity against human YCC3/7 cells assessed as inhibition of cell viability; format: functional, cell-based
[4] = target: T3, Protein deacetylase HDAC6 (Homo sapiens) (UniProt Q9UBN7); assay: Inhibition of recombinant HDAC6 (unknown origin) at 1 uM relative to control
T3 sequence (whole entry): T1 sequence (Q9UBN7 whole entry)
How it was run: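 Single-point test at 1 μM against recombinant HDAC6 (15 ng/well) in 25 mM Tris pH 8.0, 1 mM MgCl₂, 0.1 mg/mL BSA, 137 mM NaCl, 2.7 mM KCl. Compound preincubated 5 min at room temperature, then Ac-Leu-Gly-Lys(Ac)-AMC 10 μM, 30 min at 37 °C. Trypsin/TSA developer 30 min. Fluorescence read at ex 350−360/em 450−460 nm.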

Row | Structure (SMILES) | IC50 (HCT-116) | IC50 (B16-F10) | IC50 (Histone deacetylase 1) | IC50 [1] | inhibition (Tubulin (Sus scrofa)) | IC50 (A549) | IC50 (Histone deacetylase 8) | IC50 (Jurkat) | IC50 (Histone deacetylase 3) | IC50 [2] | IC50 [3] | inhibition [4]
1 | COc1cc(C(=O)c2csc(-c3ccc(NC(=O)CCCCC(=O)Nc4ccccc4N)cc3)n2)cc(OC)c1OC | 0.44 µM | 0.83 µM | 8.12 µM | 36.4 µM | 28% | 1.54 µM | 8.74 µM | 0.02 µM | 0.18 µM | – | – | –
2 | COc1cc(C(=O)c2csc(-c3ccc(NC(=O)CCCCCCC(=O)Nc4ccccc4N)cc3)n2)cc(OC)c1OC | 0.36 µM | 0.91 µM | 9.88 µM | 29.2 µM | – | 2.1 µM | 10.2 µM | 0.03 µM | 1.73 µM | 3.68 µM | 5.31 µM | –
3 | COc1cc(C(=O)c2csc(-c3ccc(/C=C/C(=O)Nc4ccccc4N)cc3)n2)cc(OC)c1OC | 0.79 µM | 0.81 µM | 11 µM | 22.5 µM | 30% | > 10 µM | 3.11 µM | 0.01 µM | 0.17 µM | – | – | –
4 | COc1cc(C(=O)c2csc(-c3ccc(NCC(=O)Nc4ccccc4N)cc3)n2)cc(OC)c1OC | 1.64 µM | 2.35 µM | 9.8 µM | 27.1 µM | – | 2.2 µM | 9.11 µM | 0.06 µM | 1.76 µM | – | – | –
5 | COc1cc(C(=O)c2csc(-c3ccc(OCc4ccc(/C=C/C(=O)NO)cc4)cc3)n2)cc(OC)c1OC | 2.78 µM | 2.21 µM | 6.86 µM | 2.07 µM | – | > 10 µM | 7.1 µM | 0.48 µM | 8.86 µM | – | – | > 50%
6 | COc1cc(C(=O)c2csc(-c3ccc(OCc4ccc(C(=O)NO)cc4)cc3)n2)cc(OC)c1OC | 2.55 µM | 2.77 µM | 7.19 µM | 1.98 µM | – | 10 µM | 7.98 µM | 0.38 µM | 12.6 µM | – | – | > 50%
7 | COc1cc(C(=O)c2csc(-c3ccc(NC(=O)CCCC(=O)NO)cc3)n2)cc(OC)c1OC | 0.15 µM | 0.75 µM | 10.1 µM | 1.73 µM | – | > 10 µM | 6.32 µM | 0.04 µM | 13.6 µM | – | – | > 50%
8 | COc1cc(C(=O)c2csc(-c3ccc(NC(=O)CCC(=O)NO)cc3)n2)cc(OC)c1OC | 2.51 µM | 0.92 µM | 7.36 µM | 1.86 µM | – | 5.83 µM | 5.14 µM | 0.42 µM | 12.3 µM | – | – | > 50%
9 | COc1cc(C(=O)c2csc(-c3ccc(NC(=O)/C=C/C(=O)NO)cc3)n2)cc(OC)c1OC | 2.82 µM | 1.48 µM | 17.5 µM | 1.05 µM | – | > 10 µM | 3.9 µM | 0.5 µM | 13 µM | – | – | > 50%
10 | COc1cc(C(=O)c2csc(-c3ccc(OCCCCCCC(=O)Nc4ccccc4N)cc3)n2)cc(OC)c1OC | 1.91 µM | 1.89 µM | 7.49 µM | 27.1 µM | 18% | 2.44 µM | 7.49 µM | 0.7 µM | 0.47 µM | – | – | –
11 | COc1cc(C(=O)c2csc(-c3ccc(NC(=O)CCCCCC(=O)Nc4ccccc4N)cc3)n2)cc(OC)c1OC | 0.67 µM | > 10 µM | 8.53 µM | 27.3 µM | 24% | 2.36 µM | 8.5 µM | 0.02 µM | 0.39 µM | – | – | –
12 | COc1cc(C(=O)c2csc(-c3ccc(NC(=O)c4ccc(C(=O)Nc5ccccc5N)cc4)cc3)n2)cc(OC)c1OC | 1.42 µM | 4.32 µM | 10.5 µM | 36.3 µM | – | 6.58 µM | 2.08 µM | 0.52 µM | 3.46 µM | – | – | –
13 | COc1cc(C(=O)c2csc(-c3ccc(NCCC(=O)Nc4ccccc4N)cc3)n2)cc(OC)c1OC | 0.6 µM | 0.67 µM | 10.7 µM | 23.8 µM | 19% | > 10 µM | 8.28 µM | 0.03 µM | 0.38 µM | – | – | –
14 | COc1cc(C(=O)c2csc(-c3ccc(NC(=O)CCCCCC(=O)NO)cc3)n2)cc(OC)c1OC | 1.9 µM | > 10 µM | 19.1 µM | 1.94 µM | – | > 10 µM | 4.17 µM | 0.15 µM | 12.2 µM | – | – | > 50%
15 | COc1cc(C(=O)c2csc(-c3ccc(NC(=O)CCCCC(=O)NO)cc3)n2)cc(OC)c1OC | 0.77 µM | > 10 µM | 16.6 µM | 2.55 µM | – | > 10 µM | 3.28 µM | 0.06 µM | 13.1 µM | – | – | > 50%
16 | COc1cc(C(=O)c2csc(-c3ccc(C#CCCC(=O)Nc4ccccc4N)cc3)n2)cc(OC)c1OC | 2.11 µM | > 10 µM | 9.77 µM | 20.2 µM | – | > 10 µM | 6.55 µM | 0.26 µM | 1.98 µM | – | – | –
17 | COc1cc(C(=O)c2csc(-c3ccc(NC(=O)CC(=O)Nc4ccccc4N)cc3)n2)cc(OC)c1OC | 1.01 µM | > 10 µM | 4.07 µM | 21.1 µM | 65% | > 10 µM | 12 µM | 0.06 µM | 0.36 µM | – | – | –
